The values that follow come from ChEMBL document CHEMBL3872222, “Synthesis of novel curcuminoids accommodating a central β-enaminone motif and their impact on cell growth and oxidative stress” (Eur J Med Chem, 2016).

Data set [1] deals with HT-29. Put plainly: Antioxidant activity in human HT-29 cells assessed as decrease in intracellular ROS level after overnight incubation by DCFH-DA staining based fluorescence assay. Format: functional, cell-based. In outline:
(§1)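 Cells grown in DMEM+glutamax, 1% NEAA, 1% P/S, 10% FBS; seeded 20000/well, treated at confluency overnight in serum-free medium, DMSO under 0.1% final. Loaded with 20 μM DCFH-DA 30 min at 37 °C, 10% CO2; washed, phenol red-free medium 1 h, then serum-free medium; fluorescence ex 485/em 535 nm. Percent of untreated; two-tailed unequal-variance t-test, n≥6.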

In data set [2] the test system is CHO. Put plainly: Effect on oxidative stress in CHO cells assessed as intracellular ROS level at 1 uM after overnight incubation by DCFH-DA staining based fluorescence assay relative to control. Format: functional, Cricetulus griseus. In outline: as §1
Data set [3] can be described thus: Antioxidant activity assessed as inhibition of DPPH radical activity at 1 uM measured after 30 mins under dark conditions by spectrophotometric analysis relative to control. In kind it is functional.
Data set [4] has as its system EA.hy 926. As to the kind of experiment: Effect on oxidative stress in human EAhy926 cells assessed as intracellular ROS level at 1 uM after overnight incubation by DCFH-DA staining based fluorescence assay relative to control. Format: functional. The procedure, abridged: as §1
The nature of data set [5]: Growth inhibition of human EAhy926 cells assessed as mitochondrial activity measured after 72 hrs by MTT assay. Format: cell-based. To be noted: EA.hy 926, 72 h. The procedure, abridged:
(§2)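 Seeded 20000 cells/well in DMEM+glutamax, NEAA, P/S, FBS; after 1 day treated 1, 5, 10, 25 μM in serum-free medium (DMSO under 0.1%) for 3 days. MTT (5 mg/ml in PBS) 2 h at 37 °C, 10% CO2 in dark; formazan dissolved in DMSO, absorbance 570 nm; triplicate; IC50 derived.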

Data set [6] deals with HT-29. As to the kind of experiment: Effect on oxidative stress in human HT-29 cells assessed as intracellular ROS level at 1 uM after overnight incubation by DCFH-DA staining based fluorescence assay relative to control. Format: functional. In outline:
as §1

The nature of data set [7]: Growth inhibition of human HT-29 cells measured after 72 hrs by SRB assay. In kind it is functional, cell-based. To be noted: HT-29, 72 h. In outline: (§3)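 20000 cells/well treated after 1 day at 1, 5, 10, 25 μM, serum-free, for 3 days. Fixed with 50% TCA 1 h at 4 °C, stained 30 min with 0.4% sulforhodamine B in 1% acetic acid, rinsed with 1% acetic acid, dye dissolved in 10 mM Tris, absorbance 490 nm; triplicate; IC50 derived.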

Data set [8] can be described thus: Growth inhibition of human HT-29 cells assessed as mitochondrial activity measured after 72 hrs by MTT assay. To be noted: HT-29, 72 h. In kind it is functional, cell-based. The procedure, abridged:
as §2

The subject of data set [9] is Caco-2. Put plainly: Effect on oxidative stress in undifferentiated human Caco2 cells assessed as intracellular ROS level at 1 uM after overnight incubation by DCFH-DA staining based fluorescence assay relative to control. In kind it is functional. The procedure, abridged:
as §1

The nature of data set [10]: Growth inhibition of undifferentiated human Caco2 cells measured after 72 hrs by SRB assay. In kind it is functional, cell-based. To be noted: Caco-2, 72 h. The procedure, abridged: as §3
In data set [11] the test system is HT-29. As to the kind of experiment: Antioxidant activity in human HT-29 cells assessed as decrease in intracellular ROS level after overnight incubation by DCFH-DA staining based fluorescence assay.
Data set [12] in a line: Growth inhibition of differentiated human Caco2 cells measured after 72 hrs by SRB assay. Format: cell-based. To be noted: Caco-2, 72 h. In outline:
as §3

A short description of data set [13]: Solubility of the compound in serum-free DMEM assessed as compound concentration required for crystal formation measured after 1 day by microscopic analysis. Format: physicochemical. To be noted: 24 h. In outline: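 Compound at 0, 0.5, 1, 5, 10, 25 and 50 μM in serum-free DMEM incubated 1 day at 37 °C, 10% CO2, then examined for crystal formation.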
For data set [14], the system named is Caco-2. Put plainly: Effect on oxidative stress in undifferentiated human Caco2 cells assessed as intracellular ROS level at 10 uM after overnight incubation by DCFH-DA staining based fluorescence assay relative to control. Format: functional. In outline: as §1
The nature of data set [15]: Growth inhibition of differentiated human Caco2 cells assessed as mitochondrial activity measured after 72 hrs by MTT assay. Format: cell-based. To be noted: Caco-2, 72 h. The procedure, abridged:
as §2

The nature of data set [16]: Antioxidant activity assessed as trolox equivalent of ferric ion reducing activity using Fe3+-TPTZ by measuring Fe2+-TPTZ formation after 4 mins by UV-vis spectrophotometry based FRAP assay. In kind it is functional. In outline: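 FRAP reagent: 300 mM acetate buffer, 10 mM TPTZ in ethanol and 20 mM FeCl3 (in dilute HCl) combined 10:1:1, TPTZ and iron freshly made. Sample mixed 1:9 with reagent; absorbance 593 nm after 4 min. Expressed as trolox equivalents per μM from slope of linear plot versus analog concentration.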

Data set [17] relates to HT-29. As to the kind of experiment: Effect on oxidative stress in human HT-29 cells assessed as intracellular ROS level at 10 uM after overnight incubation by DCFH-DA staining based fluorescence assay relative to control. Format: functional. In outline: as §1
Data set [18] concerns EA.hy 926. Put plainly: Effect on oxidative stress in human EAhy926 cells assessed as intracellular ROS level at 10 uM after overnight incubation by DCFH-DA staining based fluorescence assay relative to control. Format: functional. In outline: as §1
In data set [19] the test system is CHO. As to the kind of experiment: Effect on oxidative stress in CHO cells assessed as intracellular ROS level at 10 uM after overnight incubation by DCFH-DA staining based fluorescence assay relative to control. Format: functional, Cricetulus griseus. In outline: as §1
Data set [20] is described as follows: Growth inhibition of undifferentiated human Caco2 cells assessed as mitochondrial activity measured after 72 hrs by MTT assay. In kind it is functional, cell-based. To be noted: Caco-2, 72 h. In outline: as §2
Data set [21] is described as follows: Growth inhibition of CHOK1 cells measured after 72 hrs by SRB assay. Format: functional, cell-based. To be noted: Cricetulus griseus, CHO-K1, 72 h. In outline:
as §3

A short description of data set [22]: Growth inhibition of human EAhy926 cells measured after 72 hrs by SRB assay. In kind it is cell-based. To be noted: EA.hy 926, 72 h. In outline:
as §3

Data set [23] in a line: Growth inhibition of CHOK1 cells assessed as mitochondrial activity measured after 72 hrs by MTT assay. To be noted: Cricetulus griseus, CHO-K1, 72 h. Format: functional, cell-based. In outline:
as §2

≈ marks a conversion by molar mass, not a printed value.

As for `COc1cc(/C=C/C(=O)CC(=O)/C=C/c2ccc(O)c(OC)c2)ccc1O` [CURCUMIN], the Activity entry in the data set on HT-29 [1] was “Dose-dependent effect”; in the data set with CHO [2], 112%; with EA.hy 926 [4], 91%; in the data set with HT-29 [6], 67%; in the data set on Caco-2 [9], 84%; with HT-29 [11], “Dose-dependent effect”. The Activity in the data set with Caco-2 [14] amounted to 77%; in [16] it was 1 µMequiv/µM; with HT-29 [17], 65%; in the data set on EA.hy 926 [18], 88%; in the data set with CHO [19], 97%. The inhibition in [3] is 0.15%. Also, the IC50 in [5], in [7], in data set [8], in data set [10], in data set [12] and in data set [15] was greater than 25 µM throughout. The IC50 was greater than 25 µM in [20], greater than 25 µM in data set [21], greater than 25 µM in data set [22] and 7.5 µM in data set [23]. The solubility in data set [13] came out at 0.5 µM (≈ 0.184 µg/mL).

Take `COc1cc(/C=C/C(=O)/C=C(/C=C/c2ccc(O)c(OC)c2)NCC(C)C)ccc1O`: the Activity was 104% in the data set on CHO [2]; 83% in the data set with EA.hy 926 [4]; 91% with HT-29 [6]; 91% in the data set on Caco-2 [9]; 74% with Caco-2 [14]; 0.89 µMequiv/µM in data set [16]. Besides, the Activity in the data set on HT-29 [17] is recorded as 92%; in the data set with EA.hy 926 [18] it was 100%; in the data set with CHO [19], 118%. Besides, in data set [3], the inhibition was determined as 0.09%. In addition, the IC50 in [5] is greater than 25 µM; in [7], 24 µM; in [8], 24.5 µM; in data set [10] it was greater than 25 µM; in data set [12], greater than 25 µM; in data set [15], greater than 25 µM. The IC50 in data set [20], in [21], in data set [22] and in data set [23] was greater than 25 µM in each case. Besides, in data set [13], the solubility is 25 µM (≈ 10.6 µg/mL).
